Results reported in ChEMBL document CHEMBL4513216, “Probing the Open Global Health Chemical Diversity Library for Multistage-Active Starting Points for Next-Generation Antimalarials” (ACS Infect Dis, 2020).

test: Toxicity liver stage against HepG2, at 10uM; type: cell-based; set-up: test concentration 10 uM, cell line HepG2-A16-CD81EGFP; details: human, HepG2-A16-CD81EGFP cells; read-out: INHIBITION
Outline: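 Uninfected HepG2-A16-CD81EGFP cells, 3 × 10^3 per well, 1536-well, plated on prespotted compound at 10 μM final, parasite-free screening media added to match infected plates; puromycin 10 μM positive, DMSO 0.5% negative; run in parallel with 48 h PbLuc assay at 37 °C, 5% CO2; viability by CellTiter-Glo luminescence, normalized to controls.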

Row | Structure (SMILES) | cytotoxicity at 10 µM [%]
1 | O=S(=O)(CC1CCCN1S(=O)(=O)C1CC1)c1ccccc1 (stereo not drawn) | -5.75
2 | C1CCN(Cc2nnn3c2CN(CC2CC2)CCC3)C1 | -139
3 | O=C([C@H]1COC[C@H]2CN(c3ccncn3)C[C@H]21)N1CCCC1 | -140
4 | CCn1nc2ccc(S(=O)(=O)N3CCSCC3)cn2c1=O | 2.4
5 | CC1c2ncc(Cn3cncn3)n2CCN1C(=O)C1CCOCC1 (stereo not drawn) | -13
6 | COCCNC(=O)Cn1cc2c(n1)c(C)nn2C(C)C | -6.24
7 | CC(=O)c1c(O)ccnc1C(F)(F)F | 2.34
8 | CNC(=O)C1CN(C(=O)c2ccncc2)CCN(S(C)(=O)=O)C1 (stereo not drawn) | 6.67
9 | Cc1noc(-c2cnc(NC3CC3)nc2-c2ccco2)c1C | 6.38
10 | CC(C)c1ncc2c(n1)CN(CC1CCCCO1)CC2 (stereo not drawn) | 8.86
11 | NC(=O)C1CCN(C(=O)NC2CCN(CC3CCCC3)C2)CC1 (stereo not drawn) | 13
12 | CC(C)CCC(=O)N1CCN(c2ncnc3nc(N)ccc23)CC1 | 8.32
13 | Cc1ccc(OCCN(C)C2CCOC2=O)cc1 (stereo not drawn) | -146
14 | Cn1cc(CC(=O)N2CCCC(c3cc(C(F)(F)F)[nH]n3)C2)cn1 (stereo not drawn) | -7.11
15 | CNC(=O)c1sc(C(NC(=O)c2ccccc2)C2CC2)nc1C (stereo not drawn) | 2.31
16 | CCn1cnnc1CNC(=O)NCC(C)(CC)N1CCOCC1 (stereo not drawn) | -10.3
17 | Cc1c(COC(C)C)cccc1NC(=O)N1CC[C@H](O)C1 | -11
18 | COCc1ccccc1C(=O)NCC(c1c(F)cccc1F)N(C)C (stereo not drawn) | -9.75
19 | COCCOCCCC(=O)N1CCC(Cc2ccccc2OC)CC1 | 7.28
20 | O=C(OC1CCC1)c1ncccc1OCC(F)(F)F | -12.6
21 | Cc1csc(CCNC(=O)C2CCOC2)n1 (stereo not drawn) | -6.17

Row | Structure (SMILES) | cytotoxicity at 10 µM [%]
22 | CC(O)CN1CCN(C(=O)c2cccn2Cc2cccnc2)CC1 (stereo not drawn) | -9.15
23 | CN(C)C(CNC(=O)NCc1cc[nH]n1)c1ccco1 (stereo not drawn) | -5.47
24 | Cc1nc(CCNC(=O)NC2CCCN(c3ncccn3)C2)cs1 (stereo not drawn) | -129
25 | CCNC(=O)CNC(=O)Nc1c(F)cc(F)cc1-c1ccccc1 | -7.55
26 | CCN(C(=O)NCCc1cccc(F)c1F)C(C)CS(C)(=O)=O (stereo not drawn) | 11.9
27 | NC(=O)NCC1CCCCN1C(=O)c1ccc(Br)s1 (stereo not drawn) | -0.147
28 | Cc1cccc(I)c1C(=O)NCc1ncc[nH]1 | 0.392
29 | OCC(CO)Nc1ccc2c(Cl)ccc(Cl)c2n1 | -3.04
30 | CCOCCCC(=O)Nc1cccnc1-n1ccnc1C | 9.21
31 | Cc1cc(NCCS(C)(=O)=O)nc2ccccc12 | 0.748
32 | Cc1ncc(COc2cccc3c2NC(=O)CO3)s1 | -3.13
33 | CC(NC(=O)NCCCn1cccn1)c1cccnc1 (stereo not drawn) | 23.1
34 | CS(=O)(=O)CCSc1cccc(C#N)c1 | -5.61
35 | CC(C)c1cnc(CNc2c(F)cccc2-n2cccn2)o1 | -6.07
36 | Cc1ccn(-c2ccccc2NCc2ncc[nH]2)n1 | -5.95
37 | Cc1noc(C(C)C)c1C(=O)NS(=O)(=O)c1ccc2c(c1)OCCCO2 | -9.06
38 | O=C([C@@H]1COC[C@H]2CN(C3CCCCC3)C[C@H]21)N1CCOCC1 | -107
39 | Cc1ccc(C(=O)N2C[C@@H]3OCCN(CC4CCCC4)[C@@H]3C2)cn1 | -76
40 | c1ccc(COC[C@@H]2CC[C@H]3[C@H](CCN3c3ncccn3)O2)nc1 | -74.6
41 | CCc1nnsc1C(=O)NCCC1CCCN(C(C)C)C1 (stereo not drawn) | 4.95
42 | CN1CC2(CCCN(CCOCc3ccccc3)C2)OC1=O (stereo not drawn) | -10.4

Row | Structure (SMILES) | cytotoxicity at 10 µM [%]
43 | CC(C)CN1CCCn2nc(CNC(=O)CN3CCOC3=O)cc2C1 | 0.541
44 | CN(Cc1ccoc1)C(=O)CN1C(=O)OC(C)(C)C1=O | -128
45 | CC(C)c1nccn1CCCNC(=O)c1ccc(-c2cn[nH]c2)nc1 | -5.84
46 | c1ccc(CCc2noc(CN3CCC(N4CCSCC4)CC3)n2)cc1 | -8.01
47 | O=c1[nH]c(-c2ccccn2)nc2c1CCN(S(=O)(=O)N1CCCC1)C2 | 8.85
48 | CCn1nc(CC(C)C)cc1C(=O)N1CCOCC(O)C1 (stereo not drawn) | -14.3
49 | CC(C)c1noc(CC[C@@H]2CCCN3CCCC[C@H]23)n1 | -0.143
50 | CN(C)c1nc(NCc2cccnc2N)ncc1F | -2.11
51 | CCCc1cc(C(=O)NCCCn2nnc3ccccc32)no1 | -12.5
52 | COC(=O)c1ccccc1C(=O)N(CCN(C)C)Cc1sccc1C | -129
53 | CCn1ccnc1CN1CCC(=O)N(CC2CC2)C(C(C)C)C1 (stereo not drawn) | -10.3
54 | O=c1cc(-c2ccncc2)nc(-c2ccc(CN3CC[C@H](O)C3)cc2)[nH]1 | 4.48
55 | O=C(NCCC1CN(C2CCCC2)CCO1)c1c[nH]c(=O)[nH]c1=O (stereo not drawn) | 0.0436
56 | CCC(CC)CN1CCCn2nc(CNC(=O)COC)cc2C1 | 2.66
57 | c1cncc(-n2cnnc2CC2CCNCC2)c1 | -20.1
58 | CN1C(=O)CC(C(=O)O)C12CCN(Cc1ccc(Cl)cc1F)CC2 (stereo not drawn) | -7.82
59 | CCN1CC2(CCN(CCOCCO)CC2)CC(c2ccccc2)C1=O (stereo not drawn) | 42.4
60 | CCn1c(Cn2cncn2)nnc1C1CCN(C(=O)CCSC)CC1 | -13.6
61 | CSc1ccc(CN(C)C(=O)c2cc3c([nH]c2=O)CCCC3=O)cc1 | -1.25
62 | COCCCNC(=O)CN(C)C(=O)c1ccc(OC)cc1O | -10.7
63 | N#Cc1ccsc1NC(=O)CN1CCOC(Cn2cccn2)C1 (stereo not drawn) | -5.66

Row | Structure (SMILES) | cytotoxicity at 10 µM [%]
64 | COCCN1CCN(Cc2csc(-c3cnn(C)c3)n2)CC1 | -9.71
65 | CCNc1cc2c(nn1)CCN(C(=O)c1ccnc(C)n1)C2 | -5.04
66 | CC(C)OCCCNC(=O)CS(=O)(=O)Cc1ccc(Cl)c(Cl)c1 | -9.7
67 | O=C(NCCOc1cccc(Cl)c1)C1CC(=O)N(CC2CC2)C1 (stereo not drawn) | -0.98
68 | O=C(COC(=O)Cc1cccs1)NCc1cccc(NC(=O)C2CC2)c1 | -8.08
69 | COC(=O)c1cccc(OCCn2nc(-c3cccs3)oc2=O)c1 | -6.56
70 | CCn1nc2c(cc1=O)CN(Cc1nc(-c3ccsc3)no1)CC2 | -17.1
71 | O=C(c1cccnc1N1CCOCC1)N1CCCC(n2ccnc2)C1 (stereo not drawn) | -3.56
72 | CCS(=O)(=O)CCN1CCCC1c1noc(C2CC2)n1 (stereo not drawn) | -6.33
73 | CC(O)CN1CCN(C(=O)c2cccc(CC#N)c2)CC1 (stereo not drawn) | -3.74
74 | CC(C)c1nnc2n1CCN(CCCS(=O)(=O)c1ccccc1)C2 | -12.3
75 | CC(C)CC(=O)N1CCC2(CC1)OC(C(N)=O)Cn1ccnc12 (stereo not drawn) | -105
76 | CN(Cc1cccnc1)C[C@@H]1OC[C@H]2CN(Cc3ccco3)CC[C@H]21 | -147
77 | Cc1nc(C)n(CC2CN(Cc3nccs3)Cc3nccn3C2)n1 (stereo not drawn) | -140
78 | O=C(NC[C@H]1OC[C@@H]2CN(Cc3ccco3)CC[C@@H]21)c1cccnc1 | -141
79 | O=C1N(c2cncnc2)CCC12CCCN(Cc1cccnc1)C2 (stereo not drawn) | -79.6
80 | O=C(NCc1ccco1)[C@H]1CC[C@@H]2[C@@H](CCN2c2ncccn2)O1 | -69.6
81 | C1CN(CC2CCOCC2)Cc2c(COCC3CC3)nnn2C1 | -130
82 | Cc1ccc(C(NC(=O)C2CCC(O)CC2)c2cccnc2)cc1C (stereo not drawn) | 24.2
83 | CCCC12CN3CC(C)(CN(C1)C3c1[nH]c(=O)[nH]c(=O)c1C)C2=O (stereo not drawn) | 3.15
